According to ChEMBL document CHEMBL1155297, “Synthesis, antimicrobial and antioxidant activities of substituted pyrazoles, isoxazoles, pyrimidine and thioxopyrimidine derivatives” (2009):

Test system: Staphylococcus aureus
Assay: Antibacterial activity against Staphylococcus aureus NCIM 5021 at 100 ug/disk after 24 hrs by agar disk diffusion method
Type: functional
Conditions: NCIM 5021, 24 h, read-out: IZ
Summary of the method: (§1)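 Agar disc diffusion on nutrient agar plates pre-inoculated with each bacterium. Sterile 6 mm filter-paper discs were moistened with compound in DMSO at the stated per-disc amount. Plates were incubated at 37 °C, and the growth-inhibition zone diameter was read after 24 h. Each determination was run in triplicate, and the mean of three independent readings is reported.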

Compound	zone of inhibition at 100 µg/disc [mm]
NC1=NC(=O)N=C(N)C1C(CC(=O)c1ccccc1)C(=O)c1ccccc1 (stereo not drawn)	11
NC1=NC(=S)N=C(N)C1C(CC(=O)c1ccccc1)C(=O)c1ccccc1 (stereo not drawn)	22
Cc1ccc(S(=O)(=O)CC(C2C(N)=NC(=O)N=C2N)S(=O)(=O)c2ccc(C)cc2)cc1 (stereo not drawn)	21

Test system: Staphylococcus aureus
Assay: Antibacterial activity against Staphylococcus aureus NCIM 5021 at 200 ug/disk after 24 hrs by agar disk diffusion method
Type: functional
Conditions: NCIM 5021, 24 h, read-out: IZ
Summary of the method: as §1

Compound	zone of inhibition at 200 µg/disc [mm]
NC1=NC(=O)N=C(N)C1C(CC(=O)c1ccccc1)C(=O)c1ccccc1 (stereo not drawn)	14
NC1=NC(=S)N=C(N)C1C(CC(=O)c1ccccc1)C(=O)c1ccccc1 (stereo not drawn)	24
Cc1ccc(S(=O)(=O)CC(C2C(N)=NC(=O)N=C2N)S(=O)(=O)c2ccc(C)cc2)cc1 (stereo not drawn)	23

Test system: Bacillus subtilis
Assay: Antibacterial activity against Bacillus subtilis NCIM 2063 at 100 ug/disk after 24 hrs by agar disk diffusion method
Type: functional
Conditions: NCIM 2063, 24 h, read-out: IZ
Summary of the method: as §1

Compound	zone of inhibition at 100 µg/disc [mm]
NC1=NC(=O)N=C(N)C1C(CC(=O)c1ccccc1)C(=O)c1ccccc1 (stereo not drawn)	16
NC1=NC(=S)N=C(N)C1C(CC(=O)c1ccccc1)C(=O)c1ccccc1 (stereo not drawn)	23
Cc1ccc(S(=O)(=O)CC(C2C(N)=NC(=O)N=C2N)S(=O)(=O)c2ccc(C)cc2)cc1 (stereo not drawn)	22

Test system: Bacillus subtilis
Assay: Antibacterial activity against Bacillus subtilis NCIM 2063 at 200 ug/disk after 24 hrs by agar disk diffusion method
Type: functional
Conditions: NCIM 2063, 24 h, read-out: IZ
Summary of the method: as §1

Compound	zone of inhibition at 200 µg/disc [mm]
NC1=NC(=O)N=C(N)C1C(CC(=O)c1ccccc1)C(=O)c1ccccc1 (stereo not drawn)	15
NC1=NC(=S)N=C(N)C1C(CC(=O)c1ccccc1)C(=O)c1ccccc1 (stereo not drawn)	24
Cc1ccc(S(=O)(=O)CC(C2C(N)=NC(=O)N=C2N)S(=O)(=O)c2ccc(C)cc2)cc1 (stereo not drawn)	24

Test system: Klebsiella pneumoniae
Assay: Antibacterial activity against Klebsiella pneumoniae NCIM 2957 at 100 ug/disk after 24 hrs by agar disk diffusion method
Type: functional
Conditions: NCIM 2957, 24 h, read-out: IZ
Summary of the method: as §1

Compound	zone of inhibition at 100 µg/disc [mm]
NC1=NC(=O)N=C(N)C1C(CC(=O)c1ccccc1)C(=O)c1ccccc1 (stereo not drawn)	11
NC1=NC(=S)N=C(N)C1C(CC(=O)c1ccccc1)C(=O)c1ccccc1 (stereo not drawn)	19
Cc1ccc(S(=O)(=O)CC(C2C(N)=NC(=O)N=C2N)S(=O)(=O)c2ccc(C)cc2)cc1 (stereo not drawn)	17

Test system: Klebsiella pneumoniae
Assay: Antibacterial activity against Klebsiella pneumoniae NCIM 2957 at 200 ug/disk after 24 hrs by agar disk diffusion method
Type: functional
Conditions: NCIM 2957, 24 h, read-out: IZ
Summary of the method: as §1

Compound	zone of inhibition at 200 µg/disc [mm]
NC1=NC(=O)N=C(N)C1C(CC(=O)c1ccccc1)C(=O)c1ccccc1 (stereo not drawn)	12
NC1=NC(=S)N=C(N)C1C(CC(=O)c1ccccc1)C(=O)c1ccccc1 (stereo not drawn)	21
Cc1ccc(S(=O)(=O)CC(C2C(N)=NC(=O)N=C2N)S(=O)(=O)c2ccc(C)cc2)cc1 (stereo not drawn)	19

Test system: Proteus vulgaris
Assay: Antibacterial activity against Proteus vulgaris NCIM 2027 at 100 ug/disk after 24 hrs by agar disk diffusion method
Type: functional
Conditions: NCIM 2027, 24 h, read-out: IZ
Summary of the method: as §1

Compound	zone of inhibition at 100 µg/disc [mm]
NC1=NC(=O)N=C(N)C1C(CC(=O)c1ccccc1)C(=O)c1ccccc1 (stereo not drawn)	12
NC1=NC(=S)N=C(N)C1C(CC(=O)c1ccccc1)C(=O)c1ccccc1 (stereo not drawn)	17
Cc1ccc(S(=O)(=O)CC(C2C(N)=NC(=O)N=C2N)S(=O)(=O)c2ccc(C)cc2)cc1 (stereo not drawn)	16

Test system: Proteus vulgaris
Assay: Antibacterial activity against Proteus vulgaris NCIM 2027 at 200 ug/disk after 24 hrs by agar disk diffusion method
Type: functional
Conditions: NCIM 2027, 24 h, read-out: IZ
Summary of the method: as §1

Compound	zone of inhibition at 200 µg/disc [mm]
NC1=NC(=O)N=C(N)C1C(CC(=O)c1ccccc1)C(=O)c1ccccc1 (stereo not drawn)	14
NC1=NC(=S)N=C(N)C1C(CC(=O)c1ccccc1)C(=O)c1ccccc1 (stereo not drawn)	19
Cc1ccc(S(=O)(=O)CC(C2C(N)=NC(=O)N=C2N)S(=O)(=O)c2ccc(C)cc2)cc1 (stereo not drawn)	18

Test system: Fusarium solani
Assay: Antifungal activity against Fusarium solani NCIM 1330 at 100 ug/disk after 48 hrs by agar disk diffusion method
Type: functional
Conditions: NCIM 1330, 48 h, read-out: IZ
Summary of the method: (§2)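 Fungal disc diffusion on nutrient agar plates pre-inoculated with each fungus. 6 mm sterile paper discs carried the compound in DMSO at the stated amount per disc. Plates were held at 37 °C, and inhibition-zone diameter was measured after 48 h. Values are the mean of three independent triplicate readings.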

Compound	zone of inhibition at 100 µg/disc [mm]
NC1=NC(=O)N=C(N)C1C(CC(=O)c1ccccc1)C(=O)c1ccccc1 (stereo not drawn)	13
NC1=NC(=S)N=C(N)C1C(CC(=O)c1ccccc1)C(=O)c1ccccc1 (stereo not drawn)	16
Cc1ccc(S(=O)(=O)CC(C2C(N)=NC(=O)N=C2N)S(=O)(=O)c2ccc(C)cc2)cc1 (stereo not drawn)	13

Test system: Fusarium solani
Assay: Antifungal activity against Fusarium solani NCIM 1330 at 200 ug/disk after 48 hrs by agar disk diffusion method
Type: functional
Conditions: NCIM 1330, 48 h, read-out: IZ
Summary of the method: as §2

Compound	zone of inhibition at 200 µg/disc [mm]
NC1=NC(=O)N=C(N)C1C(CC(=O)c1ccccc1)C(=O)c1ccccc1 (stereo not drawn)	16
NC1=NC(=S)N=C(N)C1C(CC(=O)c1ccccc1)C(=O)c1ccccc1 (stereo not drawn)	20
Cc1ccc(S(=O)(=O)CC(C2C(N)=NC(=O)N=C2N)S(=O)(=O)c2ccc(C)cc2)cc1 (stereo not drawn)	16

Test system: Curvularia lunata
Assay: Antifungal activity against Curvularia lunata NCIM 716 at 100 ug/disk after 48 hrs by agar disk diffusion method
Type: functional
Conditions: NCIM 716, 48 h, read-out: IZ
Summary of the method: as §2

Compound	zone of inhibition at 100 µg/disc [mm]
NC1=NC(=O)N=C(N)C1C(CC(=O)c1ccccc1)C(=O)c1ccccc1 (stereo not drawn)	16
NC1=NC(=S)N=C(N)C1C(CC(=O)c1ccccc1)C(=O)c1ccccc1 (stereo not drawn)	19
Cc1ccc(S(=O)(=O)CC(C2C(N)=NC(=O)N=C2N)S(=O)(=O)c2ccc(C)cc2)cc1 (stereo not drawn)	16

Test system: Curvularia lunata
Assay: Antifungal activity against Curvularia lunata NCIM 716 at 200 ug/disk after 48 hrs by agar disk diffusion method
Type: functional
Conditions: NCIM 716, 48 h, read-out: IZ
Summary of the method: as §2

Compound	zone of inhibition at 200 µg/disc [mm]
NC1=NC(=O)N=C(N)C1C(CC(=O)c1ccccc1)C(=O)c1ccccc1 (stereo not drawn)	20
NC1=NC(=S)N=C(N)C1C(CC(=O)c1ccccc1)C(=O)c1ccccc1 (stereo not drawn)	22
Cc1ccc(S(=O)(=O)CC(C2C(N)=NC(=O)N=C2N)S(=O)(=O)c2ccc(C)cc2)cc1 (stereo not drawn)	18

Test system: Aspergillus niger
Assay: Antifungal activity against Aspergillus niger NCIM 596 at 100 ug/disk after 48 hrs by agar disk diffusion method
Type: functional
Conditions: NCIM 596, 48 h, read-out: IZ
Summary of the method: as §2

Compound	zone of inhibition at 100 µg/disc [mm]
NC1=NC(=O)N=C(N)C1C(CC(=O)c1ccccc1)C(=O)c1ccccc1 (stereo not drawn)	14
NC1=NC(=S)N=C(N)C1C(CC(=O)c1ccccc1)C(=O)c1ccccc1 (stereo not drawn)	14
Cc1ccc(S(=O)(=O)CC(C2C(N)=NC(=O)N=C2N)S(=O)(=O)c2ccc(C)cc2)cc1 (stereo not drawn)	11

Test system: Aspergillus niger
Assay: Antifungal activity against Aspergillus niger NCIM 596 at 200 ug/disk after 48 hrs by agar disk diffusion method
Type: functional
Conditions: NCIM 596, 48 h, read-out: IZ
Summary of the method: as §2

Compound	zone of inhibition at 200 µg/disc [mm]
NC1=NC(=O)N=C(N)C1C(CC(=O)c1ccccc1)C(=O)c1ccccc1 (stereo not drawn)	17
NC1=NC(=S)N=C(N)C1C(CC(=O)c1ccccc1)C(=O)c1ccccc1 (stereo not drawn)	19
Cc1ccc(S(=O)(=O)CC(C2C(N)=NC(=O)N=C2N)S(=O)(=O)c2ccc(C)cc2)cc1 (stereo not drawn)	15

Test system: Radical scavenging activity
Assay: Antioxidant activity assessed as DPPH free radical scavenging activity at 100 uM after 20 mins
Type: functional
Conditions: not given
Summary of the method: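 DPPH scavenging: compound solutions were added to DPPH in dioxane/ethanol and kept at ambient temperature for 20 min. Absorbance was read at 517 nm. The test–control difference was expressed as percent DPPH radical scavenging.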

Compound	inhibition [%]
NC1=NC(=O)N=C(N)C1C(CC(=O)c1ccccc1)C(=O)c1ccccc1 (stereo not drawn)	24.7
NC1=NC(=S)N=C(N)C1C(CC(=O)c1ccccc1)C(=O)c1ccccc1 (stereo not drawn)	37.8
Cc1ccc(S(=O)(=O)CC(C2C(N)=NC(=O)N=C2N)S(=O)(=O)c2ccc(C)cc2)cc1 (stereo not drawn)	28.1

Test system: not listed separately
Assay: Antioxidant activity assessed as nitric oxide production at 100 uM after 120 mins by Griess reagent method
Type: functional
Conditions: not given
Summary of the method: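 Nitric oxide assay with Griess read-out. At intervals, 0.5 ml of incubation solution was mixed with 0.5 ml Griess reagent (1% sulfanilamide, 0.1% N-naphthylethylenediamine dihydrochloride, 2% o-phosphoric acid in water). The control received an equal amount of solvent and was handled identically.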

Compound	inhibition [%]
NC1=NC(=O)N=C(N)C1C(CC(=O)c1ccccc1)C(=O)c1ccccc1 (stereo not drawn)	26.8
NC1=NC(=S)N=C(N)C1C(CC(=O)c1ccccc1)C(=O)c1ccccc1 (stereo not drawn)	35.7
Cc1ccc(S(=O)(=O)CC(C2C(N)=NC(=O)N=C2N)S(=O)(=O)c2ccc(C)cc2)cc1 (stereo not drawn)	27.9
